Results taken from BindingDB's records for doi:10.1021/jm00019a014 (University of Ghent, 1995).

Legend:
[1] = biological target: glyceraldehyde-3-phosphate dehydrogenase (glycosomal GAPDH per title); experiment: TInhibition of glyceraldehyde-3-phosphate dehydrogenase in Leishmania mexicana
In short: (§1)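 Enzyme sources: human erythrocyte GAPDH, glycosomal GAPDH from T. brucei, and glycosomal GAPDH from L. mexicana. IC50 is the inhibitor concentration at which 50% of enzyme activity remains. Poorly soluble compounds were not tested above their solubility limit, and the remaining activity at that level was recorded instead.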

[2] = biological target: glycosomal glyceraldehyde-3-phosphate dehydrogenase (GAPDH); experiment: Inhibition of glyceraldehyde-3-phosphate dehydrogenase in Trypanosoma brucei; in short: as §1

| IC50 [1] [mM] | IC50 [2] [mM] | SMILES |
| --- | --- | --- |
| > 10 | > 10 | Nc1ncnc2c1ncn2C1OC(CO)C(O)C1NCc1ccccc1 (stereo unspecified) [5-(6-Amino-purin-9-yl)-4-benzylamino-2-hydroxymethyl-tetrahydro-furan-3-ol] |
| > 10 | > 10 | COc1cccc(C(=O)NC2C(O)C(CO)OC2n2cnc3c(N)nc(C)nc32)c1 (stereo unspecified) [N-[2-(6-Amino-2-methyl-purin-9-yl)-4-hydroxy-5-hydroxymethyl-tetrahydro-furan-3-yl]-3-methoxy-benzamide] |
| > 10 | > 10 | CC(C)COC(=O)NC1C(O)C(CO)OC1n1cnc2c(N)ncnc21 (stereo unspecified) [[2-(6-Amino-purin-9-yl)-4-hydroxy-5-hydroxymethyl-tetrahydro-furan-3-yl]-carbamic acid isobutyl ester] |
